For data set [1], the target named is T1, Hepatocyte growth factor receptor (Homo sapiens, UniProt P08581). Kind of data set: Inhibition of c-Met at 10 uM after 60 mins by ELISA. An outline of the steps:
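c-Met tyrosine kinase ELISA with Poly(Glu,Tyr) 4:1 substrate and 10 µM ATP in HEPES pH 7.4 buffer with Mg²⁺/Mn²⁺, run 60 min at 37 °C. Phosphotyrosine was detected with PY99 and an HRP secondary antibody, read at 490 nm. Percent inhibition was measured at a single compound concentration.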
Background: An ELISA detects its analyte on a solid surface through an enzyme-linked reagent.

Data set [2] has as its target T1, Hepatocyte growth factor receptor. Description: Inhibition of c-Met after 60 mins by ELISA. An outline of the steps:
(§1)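 ELISA on plates pre-coated with Poly(Glu,Tyr) 4:1 at 20 µg/mL. Detection used anti-phosphotyrosine PY99, then HRP anti-mouse IgG and o-phenylenediamine/H₂O₂, read at 490 nm. IC50 was calculated by the Logit method from ≥3 independent tests at six concentrations each.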

Data set [3] has as its system BaF3. Kind of data set: Antiproliferative activity against […] BAF3 cells expressing TPR-Met assessed as inhibition of cell growth at 10 uM. The data set is classed as functional. The settings on record: Mus musculus. An outline of the steps:
(§2)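 BaF3 cells stably expressing TPR-Met were seeded in 96-well plates. Next day they were exposed to compound at 10, 1 or 0.1 µM for 72 h. Growth was read by MTT at A570. Inhibition (%) = [1 − (A570/A570 control)] × 100.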

Data set [4] relates to BaF3. Description: Antiproliferative activity against […] BAF3 cells expressing TPR-Met assessed as inhibition of cell growth at 1 uM. Particulars: Mus musculus. The data set is classed as functional. An outline of the steps:
as §2

The subject of data set [5] is BaF3. Kind of data set: Antiproliferative activity against […] BAF3 cells expressing TPR-Met assessed as inhibition of cell growth at 0.1 uM. In kind it is functional. The settings on record: Mus musculus. In outline: as §2
In data set [6] the target is Macrophage-stimulating protein receptor (Homo sapiens, UniProt Q04912). Description: Inhibition of RON. In outline:
as §1

Data set [7] deals with Platelet-derived growth factor receptor alpha (Homo sapiens, UniProt P16234). Kind of data set: Inhibition of PDGFRalpha. An outline of the steps: as §1
Data set [8] deals with Proto-oncogene tyrosine-protein kinase receptor Ret (Homo sapiens, UniProt P07949). Description: Inhibition of RET. In outline: as §1
Data set [9] deals with Receptor tyrosine-protein kinase erbB-2 (Homo sapiens, UniProt P04626). Description: Inhibition of ERBB2. In outline:
as §1

For data set [10], the target named is Receptor tyrosine-protein kinase erbB-4 (Homo sapiens, UniProt Q15303). Description: Inhibition of ERBB4. In outline:
as §1

Data set [11] deals with Proto-oncogene tyrosine-protein kinase Src (Homo sapiens, UniProt P12931). Description: Inhibition of c-SRC. In outline:
as §1

Data set [12] addresses Tyrosine-protein kinase ABL1 (Homo sapiens, UniProt P00519). Kind of data set: Inhibition of Abl. In outline:
as §1

Data set [13] deals with Ephrin type-A receptor 2 (Homo sapiens, UniProt P29317). Kind of data set: Inhibition of EPHA2. An outline of the steps: as §1
The target in data set [14] is T2, Ephrin type-B receptor 2 (Homo sapiens, UniProt P29323).
T2 sequence (P29323 whole entry): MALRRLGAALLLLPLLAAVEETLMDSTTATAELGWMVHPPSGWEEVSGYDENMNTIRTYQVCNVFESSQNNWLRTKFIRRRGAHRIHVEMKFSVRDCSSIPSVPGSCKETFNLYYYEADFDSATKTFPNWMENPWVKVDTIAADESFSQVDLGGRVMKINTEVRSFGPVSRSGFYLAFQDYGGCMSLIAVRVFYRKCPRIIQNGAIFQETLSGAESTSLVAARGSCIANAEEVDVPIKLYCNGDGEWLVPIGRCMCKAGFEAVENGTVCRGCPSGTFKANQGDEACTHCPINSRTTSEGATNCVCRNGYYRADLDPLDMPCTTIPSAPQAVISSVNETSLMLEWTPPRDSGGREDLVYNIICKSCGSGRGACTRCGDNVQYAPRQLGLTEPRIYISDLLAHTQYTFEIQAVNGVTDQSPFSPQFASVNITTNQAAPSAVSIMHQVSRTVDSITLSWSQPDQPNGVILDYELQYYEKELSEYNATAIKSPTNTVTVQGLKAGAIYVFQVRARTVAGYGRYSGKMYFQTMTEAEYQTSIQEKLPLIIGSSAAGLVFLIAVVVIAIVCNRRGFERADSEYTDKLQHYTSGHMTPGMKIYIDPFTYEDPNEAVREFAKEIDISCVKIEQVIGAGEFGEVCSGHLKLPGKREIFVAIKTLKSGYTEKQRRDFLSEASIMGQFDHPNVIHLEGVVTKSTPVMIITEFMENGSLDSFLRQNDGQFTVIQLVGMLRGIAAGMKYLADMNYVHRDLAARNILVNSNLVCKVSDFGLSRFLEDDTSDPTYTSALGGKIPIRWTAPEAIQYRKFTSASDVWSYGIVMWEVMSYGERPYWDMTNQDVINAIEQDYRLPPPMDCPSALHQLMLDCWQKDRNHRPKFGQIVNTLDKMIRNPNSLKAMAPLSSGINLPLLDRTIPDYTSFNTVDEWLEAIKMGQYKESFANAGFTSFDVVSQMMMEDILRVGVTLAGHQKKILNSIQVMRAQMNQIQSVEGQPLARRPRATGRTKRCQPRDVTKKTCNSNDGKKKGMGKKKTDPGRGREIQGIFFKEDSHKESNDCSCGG
Kind of data set: Inhibition of EPHB2. In outline: as §1

Data set [15] concerns the target Insulin-like growth factor 1 receptor (Homo sapiens, UniProt P08069). Kind of data set: Inhibition of IGF1R. An outline of the steps: as §1
The target in data set [16] is Fibroblast growth factor receptor 1 (Homo sapiens, UniProt P11362). Description: Inhibition of FGFR1. An outline of the steps:
as §1

The target of data set [17] is Vascular endothelial growth factor receptor 1 (Homo sapiens, UniProt P17948). Description: Inhibition of FLT1. An outline of the steps: as §1
For data set [18], the system named is Mus musculus. Description: Toxicity in nude mouse xenografted with human U87MG cells assessed as body weight loss at 100 mg/kg, ip for 3 weeks. The data set is classed as organism-based, U-87MG ATCC. Set-up: dose 100 mg/kg, route intraperitoneal. The settings on record: in vivo, 504 h. An outline of the steps:
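Nude mice bearing U-87MG tumor fragments were dosed ip 7 days/week for 3 weeks, n = 6 per group, versus vehicle controls. Body weight was monitored during treatment.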
For orientation: Xenograft models place foreign cells or tissue in a host animal.

Data set [19] is described as follows: Half life in mouse at 10 mg/kg, iv and 20 mg/kg, po. The data set is classed as ADME, organism-based. Particulars: in vivo. An outline of the steps: (§3)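 Pharmacokinetics were run in mice after a single dose of 10 mg/kg iv or 20 mg/kg po.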
Data set [20] in a line: Clearance in mouse at 10 mg/kg, iv. The data set is classed as ADME, organism-based. Details: dose 10 mg/kg, route intravenous. Particulars: in vivo. An outline of the steps:
as §3

Data set [21] in a line: Oral bioavailability in mouse at 20 mg/kg. In kind it is ADME, organism-based. The settings on record: in vivo. In outline: as §3
Data set [22] is described as follows: Aqueous solubility of the compound. The data set is classed as physicochemical. The settings on record: buffer.
Data set [23] deals with T1, Hepatocyte growth factor receptor. The settings on record: BaF3, 0.1 to 10 uM.
The target is the same in data set [24]. Particulars: BaF3, 0.1-10 uM.
Data set [25] can be described thus: Antitumor activity against human U87MG cells xenografted in nude mouse assessed as inhibition of tumor growth at 100 mg/kg. The data set is classed as functional, U-87MG ATCC. Particulars: U-87 MG.

The source made the active and inactive calls.

Consider two molecules from ChEMBL document CHEMBL1811756, “Discovery of novel c-Met kinase inhibitors bearing a thieno[2,3-d]pyrimidine or furo[2,3-d]pyrimidine scaffold” (Bioorg Med Chem, 2011).

T1 sequence (P08581 whole entry): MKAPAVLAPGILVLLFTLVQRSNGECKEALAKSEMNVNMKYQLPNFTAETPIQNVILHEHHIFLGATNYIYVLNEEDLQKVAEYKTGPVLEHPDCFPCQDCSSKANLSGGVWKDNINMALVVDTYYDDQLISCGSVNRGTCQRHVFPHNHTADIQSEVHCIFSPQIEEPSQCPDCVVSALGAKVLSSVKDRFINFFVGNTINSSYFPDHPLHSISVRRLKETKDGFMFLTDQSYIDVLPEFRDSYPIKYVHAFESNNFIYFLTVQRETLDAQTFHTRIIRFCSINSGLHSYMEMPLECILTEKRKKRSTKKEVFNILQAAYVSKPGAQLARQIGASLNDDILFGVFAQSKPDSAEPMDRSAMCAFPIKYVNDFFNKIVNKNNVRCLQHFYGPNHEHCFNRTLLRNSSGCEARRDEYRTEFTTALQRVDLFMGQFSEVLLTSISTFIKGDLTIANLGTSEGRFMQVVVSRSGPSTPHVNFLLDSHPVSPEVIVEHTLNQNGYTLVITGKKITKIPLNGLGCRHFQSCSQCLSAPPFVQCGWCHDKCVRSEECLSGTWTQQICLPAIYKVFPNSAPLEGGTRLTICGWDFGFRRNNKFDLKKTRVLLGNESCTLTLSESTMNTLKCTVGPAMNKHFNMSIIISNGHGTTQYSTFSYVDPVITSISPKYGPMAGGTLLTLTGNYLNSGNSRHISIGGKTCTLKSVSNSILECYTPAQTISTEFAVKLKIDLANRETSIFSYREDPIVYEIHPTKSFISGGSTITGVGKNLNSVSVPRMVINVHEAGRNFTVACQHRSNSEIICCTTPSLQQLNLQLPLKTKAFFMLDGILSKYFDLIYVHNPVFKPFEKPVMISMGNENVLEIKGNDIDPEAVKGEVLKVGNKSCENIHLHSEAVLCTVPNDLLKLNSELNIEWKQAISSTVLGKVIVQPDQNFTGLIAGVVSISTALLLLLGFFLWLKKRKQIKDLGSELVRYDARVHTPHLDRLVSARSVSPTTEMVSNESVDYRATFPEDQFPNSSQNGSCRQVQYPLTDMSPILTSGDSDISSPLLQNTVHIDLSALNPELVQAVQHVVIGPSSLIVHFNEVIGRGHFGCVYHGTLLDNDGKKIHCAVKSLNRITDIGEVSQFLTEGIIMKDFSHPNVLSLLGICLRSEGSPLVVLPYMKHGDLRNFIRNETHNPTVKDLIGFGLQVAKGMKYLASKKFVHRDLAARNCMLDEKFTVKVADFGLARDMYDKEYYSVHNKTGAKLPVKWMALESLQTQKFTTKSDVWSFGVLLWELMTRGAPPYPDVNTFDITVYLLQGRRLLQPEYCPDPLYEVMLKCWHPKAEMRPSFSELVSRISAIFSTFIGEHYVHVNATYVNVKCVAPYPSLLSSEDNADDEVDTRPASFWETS
Chain of Platelet-derived growth factor receptor alpha (P16234 whole entry): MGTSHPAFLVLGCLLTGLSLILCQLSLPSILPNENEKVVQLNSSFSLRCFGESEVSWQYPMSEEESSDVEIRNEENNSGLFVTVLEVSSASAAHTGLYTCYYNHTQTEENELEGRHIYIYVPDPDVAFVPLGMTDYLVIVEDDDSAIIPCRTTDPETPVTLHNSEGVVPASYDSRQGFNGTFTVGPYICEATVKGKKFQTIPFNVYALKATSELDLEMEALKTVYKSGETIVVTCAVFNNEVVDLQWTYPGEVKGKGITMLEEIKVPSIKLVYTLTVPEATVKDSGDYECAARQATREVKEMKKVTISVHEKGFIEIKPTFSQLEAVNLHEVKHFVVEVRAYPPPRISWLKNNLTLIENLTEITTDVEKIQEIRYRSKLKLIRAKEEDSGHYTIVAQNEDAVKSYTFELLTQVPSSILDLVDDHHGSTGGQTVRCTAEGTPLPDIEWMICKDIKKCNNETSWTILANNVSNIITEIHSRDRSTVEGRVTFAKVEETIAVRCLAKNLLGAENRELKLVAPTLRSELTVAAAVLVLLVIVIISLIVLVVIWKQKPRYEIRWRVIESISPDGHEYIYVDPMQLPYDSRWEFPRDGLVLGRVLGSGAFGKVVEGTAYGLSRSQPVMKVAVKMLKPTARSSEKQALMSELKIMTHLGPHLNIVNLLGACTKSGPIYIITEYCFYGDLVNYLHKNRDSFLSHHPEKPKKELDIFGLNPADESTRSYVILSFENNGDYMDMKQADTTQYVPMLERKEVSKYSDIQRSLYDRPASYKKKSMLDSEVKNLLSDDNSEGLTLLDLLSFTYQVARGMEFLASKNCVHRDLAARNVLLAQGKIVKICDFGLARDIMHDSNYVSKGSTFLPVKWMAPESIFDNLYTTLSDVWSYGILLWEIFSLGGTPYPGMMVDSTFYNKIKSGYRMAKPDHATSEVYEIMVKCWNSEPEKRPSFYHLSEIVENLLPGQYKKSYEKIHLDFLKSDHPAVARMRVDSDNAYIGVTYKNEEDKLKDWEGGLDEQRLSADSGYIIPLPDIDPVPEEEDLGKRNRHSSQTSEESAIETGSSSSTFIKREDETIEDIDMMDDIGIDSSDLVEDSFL
Chain of Fibroblast growth factor receptor 1 (P11362 whole entry): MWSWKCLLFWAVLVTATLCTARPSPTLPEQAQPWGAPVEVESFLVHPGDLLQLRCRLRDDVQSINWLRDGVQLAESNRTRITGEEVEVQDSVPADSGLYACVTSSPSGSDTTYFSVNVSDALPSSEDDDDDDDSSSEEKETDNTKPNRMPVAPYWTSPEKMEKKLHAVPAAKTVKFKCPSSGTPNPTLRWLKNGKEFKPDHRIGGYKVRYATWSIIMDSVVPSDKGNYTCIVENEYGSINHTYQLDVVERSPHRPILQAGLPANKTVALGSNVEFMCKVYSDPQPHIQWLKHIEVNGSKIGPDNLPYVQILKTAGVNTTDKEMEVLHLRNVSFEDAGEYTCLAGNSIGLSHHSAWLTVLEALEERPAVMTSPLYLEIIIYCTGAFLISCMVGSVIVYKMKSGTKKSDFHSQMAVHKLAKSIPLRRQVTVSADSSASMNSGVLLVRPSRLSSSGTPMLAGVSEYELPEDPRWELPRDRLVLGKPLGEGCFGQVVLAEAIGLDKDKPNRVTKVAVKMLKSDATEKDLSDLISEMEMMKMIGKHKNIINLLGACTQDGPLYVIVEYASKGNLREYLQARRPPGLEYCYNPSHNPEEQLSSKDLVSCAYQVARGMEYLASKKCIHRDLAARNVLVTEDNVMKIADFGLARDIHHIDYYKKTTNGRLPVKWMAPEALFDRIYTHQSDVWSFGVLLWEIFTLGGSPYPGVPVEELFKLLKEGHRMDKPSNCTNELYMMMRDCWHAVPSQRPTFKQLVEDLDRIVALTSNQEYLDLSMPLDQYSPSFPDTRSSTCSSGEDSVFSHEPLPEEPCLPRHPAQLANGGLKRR
Chain of Proto-oncogene tyrosine-protein kinase receptor Ret (P07949 whole entry): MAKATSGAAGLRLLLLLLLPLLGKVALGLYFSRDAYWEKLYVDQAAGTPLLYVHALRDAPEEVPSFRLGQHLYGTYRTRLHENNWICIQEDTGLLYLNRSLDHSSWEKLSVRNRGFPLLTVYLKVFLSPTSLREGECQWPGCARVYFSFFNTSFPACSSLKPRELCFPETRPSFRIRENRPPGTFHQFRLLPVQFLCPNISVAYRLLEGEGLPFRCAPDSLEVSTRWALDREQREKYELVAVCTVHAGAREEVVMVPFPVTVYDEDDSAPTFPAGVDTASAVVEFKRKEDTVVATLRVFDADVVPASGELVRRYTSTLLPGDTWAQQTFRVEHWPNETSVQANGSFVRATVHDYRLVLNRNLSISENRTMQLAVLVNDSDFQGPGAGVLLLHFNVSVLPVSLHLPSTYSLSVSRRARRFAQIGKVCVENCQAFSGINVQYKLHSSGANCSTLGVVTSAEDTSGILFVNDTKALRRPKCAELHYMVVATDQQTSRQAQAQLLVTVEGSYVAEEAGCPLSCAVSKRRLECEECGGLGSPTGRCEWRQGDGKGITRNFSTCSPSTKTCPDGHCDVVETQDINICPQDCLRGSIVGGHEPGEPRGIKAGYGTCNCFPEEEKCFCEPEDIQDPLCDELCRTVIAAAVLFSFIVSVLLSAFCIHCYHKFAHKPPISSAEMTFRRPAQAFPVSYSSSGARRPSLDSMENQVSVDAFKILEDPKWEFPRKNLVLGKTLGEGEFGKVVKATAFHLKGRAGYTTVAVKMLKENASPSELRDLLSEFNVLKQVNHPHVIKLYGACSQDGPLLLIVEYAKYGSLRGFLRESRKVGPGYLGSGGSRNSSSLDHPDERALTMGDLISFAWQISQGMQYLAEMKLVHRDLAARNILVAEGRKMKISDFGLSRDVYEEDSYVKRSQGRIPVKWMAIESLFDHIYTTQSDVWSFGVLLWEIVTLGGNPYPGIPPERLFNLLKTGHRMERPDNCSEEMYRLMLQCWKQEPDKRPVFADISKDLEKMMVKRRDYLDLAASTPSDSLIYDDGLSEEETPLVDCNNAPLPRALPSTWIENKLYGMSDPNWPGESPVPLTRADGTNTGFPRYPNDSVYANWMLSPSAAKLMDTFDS
Chain of Proto-oncogene tyrosine-protein kinase Src (P12931 2-536 limits assumed): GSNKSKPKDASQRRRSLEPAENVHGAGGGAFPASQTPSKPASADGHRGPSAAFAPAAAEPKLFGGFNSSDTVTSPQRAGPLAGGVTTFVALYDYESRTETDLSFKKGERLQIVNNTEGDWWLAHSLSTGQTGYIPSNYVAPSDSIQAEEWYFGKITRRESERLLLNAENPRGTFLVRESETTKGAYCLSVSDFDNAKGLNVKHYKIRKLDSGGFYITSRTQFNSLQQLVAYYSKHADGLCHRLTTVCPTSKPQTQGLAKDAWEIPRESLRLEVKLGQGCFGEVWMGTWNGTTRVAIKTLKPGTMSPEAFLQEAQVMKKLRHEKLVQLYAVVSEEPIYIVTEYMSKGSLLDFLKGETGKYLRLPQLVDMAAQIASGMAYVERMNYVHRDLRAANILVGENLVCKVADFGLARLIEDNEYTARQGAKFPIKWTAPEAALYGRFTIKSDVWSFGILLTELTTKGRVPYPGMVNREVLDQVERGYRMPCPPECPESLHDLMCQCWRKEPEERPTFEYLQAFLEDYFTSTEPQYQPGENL

For `O=C(Nc1ccc(Oc2ncnc3scc(-c4ccccc4)c23)c(F)c1)c1cccn(-c2ccc(F)cc2)c1=O`, the inhibition in data set [1] worked out at 94.3%. The IC50 in data set [2] is 35.7 nM; in [6], 50.4 nM; in data set [7], above 10 µM; in data set [8] it was above 10 µM; in data set [9], above 10 µM; in data set [10], above 10 µM. The IC50 in data set [11], in [12], in data set [13], in data set [14], in [15] and in data set [16] was above 10 µM in each case. Moreover, the IC50 in [17] is above 10 µM. The inhibition at 10 µM in [3] amounted to 94.6%. The inhibition at 1 µM in data set [4] turned out to be 69.5%. For the same molecule, the inhibition at 0.1 µM in [5] was -10.5%. Besides, the Activity result in data set [18] was “Non-toxic”. In [19], the half-life was 100 min. Moreover, the clearance in data set [20] was 47.2 mL/min/kg. This molecule also returned a bioavailability in [21] of 5%. Moreover, the solubility result in data set [22] was “Insoluble”. Also, the inhibition result in data set [23] and in [24] was “Active” in each case.
Regarding `COc1cc2nccc(Oc3ccc(NC(=S)NC(=O)Cc4ccccc4)cc3F)c2cc1OC`, in data set [25], the inhibition in vivo at 100 mg/kg came to 70%.

The inhibition is the change of the read-out against control, counted positive when it falls. For orientation: IC50 means the concentration at which inhibition is half-maximal. A higher IC50 goes with weaker potency. Usually half-life stands for the time needed for the level to fall by half in the phase considered. A low value points to rapid decline. The term clearance denotes the volume of plasma or blood freed of the substance per unit of time. The low end stands for a low capacity for elimination, the high end for a high capacity for elimination. The bioavailability is dose-corrected exposure relative to a reference, in per cent. The low end stands for little systemic uptake, the high end for much systemic uptake. Broadly, the inhibition in vivo is the share of the control response that was lost under treatment.
